Reference: ChEMBL document CHEMBL1157434, “2-Aminopropane-1,2,3-tricarboxylic acid: Synthesis and co-crystallization with the class A beta-lactamase BS3 of Bacillus licheniformis” (Bioorg Med Chem Lett, 2008)

Legend:
[1] = Inhibition of Bacillus licheniformis beta-lactamase BS3 in 25 mM acetate buffer at pH 5
Procedure, shortened: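 Purified BS3 (1–100 nM) mixed with inhibitor and the chromogenic substrate nitrocefin. Ki obtained from a plot of V0/Vi (uninhibited over inhibited hydrolysis rate) against inhibitor concentration. Three independent runs.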

[2] = Inhibition of beta-lactamase TEM1 in 25 mM acetate buffer at pH 5
Procedure, shortened: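 Hydrolysis rates were measured without and with inhibitor at varying concentrations. Ki was derived from a plot of V0/Vi against inhibitor concentration. Performed three times.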

Enterobacter cloacae = test: Inhibition of Enterobacter cloacae beta-lactamase P99 in 50 mM phosphate buffer at pH 7.2 at 100 uM; values are per cent of control
[3] = molecular target: Beta-lactamase OXA-10 (Pseudomonas aeruginosa) (UniProt P14489); test: Inhibition of Pseudomonas aeruginosa beta-lactamase Oxa-10 in 50 mM phosphate buffer at pH 7.2 at 100 uM; values are per cent of control
Bacillus licheniformis = test: Inhibition of Bacillus licheniformis beta-lactamase BS3 in 50 mM phosphate buffer at pH 7.2 at 100 uM; values are per cent of control
[4] = Inhibition of beta-lactamase TEM1 in 50 mM phosphate buffer at pH 7.2 at 0.2 mM
[5] = molecular target: T1, Imipenem-hydrolyzing beta-lactamase (Enterobacter cloacae) (UniProt P52663); test: Inhibition of Enterobacter cloacae beta-lactamase NMCA in 50 mM phosphate buffer at pH 7.2 at 100 uM; values are per cent of control
T1 sequence (whole entry): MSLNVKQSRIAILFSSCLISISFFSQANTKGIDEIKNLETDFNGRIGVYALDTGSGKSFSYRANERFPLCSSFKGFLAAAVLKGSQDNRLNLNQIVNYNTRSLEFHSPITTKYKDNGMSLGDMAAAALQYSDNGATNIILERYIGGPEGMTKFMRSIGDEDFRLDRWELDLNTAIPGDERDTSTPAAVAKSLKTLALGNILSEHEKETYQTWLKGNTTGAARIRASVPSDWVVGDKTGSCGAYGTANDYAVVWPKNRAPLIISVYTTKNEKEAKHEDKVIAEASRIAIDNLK

[6] = system: beta-lactamase BcII (Bacillus cereus); test: Inhibition of Bacillus cereus beta-lactamase Bc2 in 50 mM phosphate buffer at pH 7.2 at 100 uM; values are per cent of control
[7] = Inhibition of beta-lactamase TEM1 in 50 mM phosphate buffer at pH 7.2 at 2 mM

Chain of Beta-lactamase OXA-10 (Pseudomonas aeruginosa) (P14489 whole entry): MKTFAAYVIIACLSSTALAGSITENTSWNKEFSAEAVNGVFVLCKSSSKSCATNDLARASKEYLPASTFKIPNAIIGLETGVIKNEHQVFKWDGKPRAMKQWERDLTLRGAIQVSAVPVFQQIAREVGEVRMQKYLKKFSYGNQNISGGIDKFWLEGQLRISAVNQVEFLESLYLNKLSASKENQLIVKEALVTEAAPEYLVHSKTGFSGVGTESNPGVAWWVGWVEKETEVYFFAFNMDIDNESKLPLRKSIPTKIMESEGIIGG

Row | Ki [2] | residual activity (Enterobacter cloacae) | residual activity [3] | residual activity (Bacillus licheniformis) | residual activity [4] | residual activity [5] | residual activity [6] | residual activity [7] | Compound | Ki [1]
1 | – | 87% | 98% | 82% | 71% | 60% | 92% | – | CCOC(=O)CC(N)(CC(=O)OCC)C(=O)OCC | –
2 | 150 µM | 81% | 100% | 88% | – | 94% | – | 95% | NC(CC(=O)O)(CC(=O)O)C(=O)O | –
3 | 1500 µM | – | – | – | – | – | – | – | O=C(O)CC(C(=O)O)C(O)C(=O)O (stereo unspecified) [ISOCITRATE] | 2200 µM

Row | Compound | Ki [2] | residual activity (Enterobacter cloacae) | residual activity [3] | residual activity (Bacillus licheniformis) | residual activity [4] | residual activity [5] | residual activity [6] | residual activity [7] | Ki [1]
4 | O=C(O)CC(O)(CC(=O)O)C(=O)O [CITRIC ACID] | 730 µM | – | – | – | – | – | – | – | 490 µM
